Results from ChEMBL document CHEMBL1129666, “Cross-linking and sequence specific alkylation of DNA BY aziridinylquinones. 1. Quinone methides” (J Med Chem, 1996).

Assays:
[1] = system: Nucleic Acid; test: Efficiency at pBR322 DNA interstand cross-linking at 10 uM; format: functional; details: Escherichia coli
In short: (§1)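 5'-end-labelled HindIII-linearised pBR322 (~5000 cpm/sample) incubated with compound 2 h at 37 °C, pH 4, in TEA buffer with 2 mM ascorbic acid reduction. Stopped, ethanol-precipitated, denatured 90 °C 2 min in strand separation buffer, run on 0.8% agarose (Tris-acetate, 40 V, 16 h). Autoradiograph densitometry gives percent double-stranded (cross-linked) DNA per lane. Single representative experiment.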

[2] = system: Nucleic Acid; test: Efficiency at pBR322 DNA interstand cross-linking at 100 uM; format: functional; details: Escherichia coli; in short: as §1
[3] = system: K562; test: In vitro cytotoxicity against Human Chronic Leukemia K562 cells; format: functional, cell-based
In short: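 600 cells/well exposed to compound for 2 h, growth measured by MTT with absorbance at 540 and 640 nm. Growth inhibition plotted against concentration, triplicate per concentration.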

SMILES | Cross linking [1] [%] | Cross linking [2] [%] | IC50 [3] [nM]
CC1=C(C)C(=O)C(N2CC2)=CC1=O | 1.2 | 4.7 | 1300
CC1=CC(=O)C(N2CCC2)=CC1=O | 0 | 0 | > 25000
CC1=CC(=O)C=CC1=O [Cresoquinone] | 0 | 0 | 2750
O=C1C=C(N2CCC2)C(=O)C=C1N1CCC1 | 0 | 0 | > 40000
CC1=C(C)C(=O)C(C)=C(C)C1=O [DUROQUINONE] | 0 | 0 | > 50000
O=C1C=C(N2CC2)C(=O)C=C1N1CC1 | 100 | 100 | 9
CC1=CC(=O)C(N2CC2)=CC1=O | 12.2 | 81 | 100
CC1=CC(=O)C=C(C)C1=O | 0 | 0 | 1250
CCCC1=CC(=O)C(N2CC2)=CC1=O | 2.2 | 13.2 | 600
CC1=CC(=O)C(C)=C(C)C1=O | 0 | 0 | 3600
NC1=CC(=O)C(N)=CC1=O | 0 | 0 | > 25000
CC1=CC(=O)C(N)=CC1=O | 0 | 0 | > 15000
CC1=C(C)C(=O)C=CC1=O | 0 | 0 | 1400
CCC1=CC(=O)C(N2CC2)=CC1=O | 6.9 | 57.1 | 600
CC1=CC(=O)C(N2CC2)=C(C)C1=O | 3 | 9 | 1200
